SKN-1 inh: suppressors of acrylamide-induced Pgst-4::GFP reporter in worms, primary screen, SKN-1 inhibitor project, whole organism, uHTS, GFP/RFP fluorescence ratio, strain VP596; C. elegans VP596 Pgst-4::GFP/RFP ratio, 24 h; inhibition, % at 21.8 µM; 360,000 compounds, 0.49% hits; AID 624304, 2012;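 active means interference check ratio from 0.5 to 1.5 plus GFP to RFP signal ratio inhibition reaching or exceeding a fixed threshold, cut at about 30% in these data, passing the limit was not always enough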
MLLE-PAM2 inh: inhibitors of PABP1 MLLE–PAM2 peptide binding, primary screen, biochemical, fluorescence polarization, FITC-PAM2, GST-MLLE | 360,000 compounds, 0.36% hits | inhibition, % at 20 µM | Polyadenylate-binding protein 1 (Homo sapiens), P11940; in the data active means inhibition above about 35%, passing the limit was not always enough;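 further: plate controls were DMSO wells with GST-MLLE for no effect and wells lacking GST-MLLE protein for full effect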
PABP FP inh: PABP poly(A) RNA binding inhibitors, primary screen, biochemical, fluorescence polarization, uHTS | Polyadenylate-binding protein 1 (Homo sapiens), P11940 | 290,000 compounds, 1% hits | calls only at 35 µM;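 further: calls also rest on retests at 20 µM and on dose response follow-up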
eIF4H FP inh: human eIF4H binding inhibitors, primary screen, translation initiation inhibitor project, biochemical, uHTS, fluorescence polarization; Eukaryotic translation initiation factor 4H (Homo sapiens), Q15056; inhibition, % at 35 µM; eIF4H fluorescence polarization binding assay; 290,000 compounds, 0.94% hits;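 further: calls also rest on retests at 20 µM and on dose response follow-up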
MT1-MMP act inh: blockers of MT1-MMP proenzyme processing, primary screen, HT1080 RFP-PRO-GFP cells, GFP/RFP fluorescence; 360,000 compounds, 0.061% hits; GFP/RFP ratio fluorescence, overnight; percent of plate control window, DMSO zero; Matrix metalloproteinase-14 (Homo sapiens), P50281; AID 651647, 2012; GFP/RFP ratio change, % at 20 µM;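 active means GFP/RFP ratio change of at least 30% with cell ATP level not reduced by more than half and red fluorescence within 50% of control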
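Assay system – RFP-PRO-GFP reporter HT1080 cells · Compound dosing – single dose of 20 µM compound, 1% DMSO final · Incubation – overnight compound exposure at 37 °C · Measure – GFP/RFP fluorescence ratio · Benchmarks – DMSO wells and RFP-L50D-GFP cells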
The depositor's hits bear a star; i = inactive; ? = inconclusive; . = no result given; + = active, no number. The list is not random: actives were taken first. Their share in the collection is about 1.8%. Unless noted, how the calls were made is not given here.

SMILES | SKN-1 inh | MLLE-PAM2 inh | PABP FP inh | eIF4H FP inh | MT1-MMP act inh
CCCCNC(=S)N(C)/N=C/c1c(C)[nH]c2ccccc12 | 13 | -165 | i | 50* | -3
O=S1(=O)N[C@H](Cc2ccccc2)COc2cc(N3CCC[C@H]3CO)ccc21 | -5 | . | . | . | 6
Cc1c(C)n(Cc2ccccc2)c2ccc(C(=O)NCCN3CCOCC3)cc12 | 8 | -6 | i | -2 | 7
Cc1cnc(CNC(=O)c2ccc3sc([C@H]4C[C@H](O)[C@@H](CO)O4)nc3c2)cn1 | 3 | 0 | . | . | 1
N#C/C(=C\c1ccc(Sc2nc3ccccc3[nH]2)o1)c1ccccc1 | 2 | -73 | i | -8 | -5
N/C(=N\OC(=O)c1cccs1)c1ccc(Cl)cc1 | 52* | -10 | i | 2 | 2
CC(=O)N(/N=C1\Sc2ccccc2C1=O)c1ccc(C)cc1C | 43* | -8 | i | 13 | 15
CC(=O)c1ccc(OCCCC(=O)NNC(=O)c2ccccn2)cc1 | 4 | 3 | . | . | 1
N/C(=N\OC(=O)COc1ccc(Cl)cc1Cl)c1ccncc1 | 48* | -2 | i | -12 | 3
CCN(C(=O)c1ccco1)c1nc(-c2ccc(OC)cc2)cs1 | 46* | 9 | i | -6 | 3
CCNc1cc2oc(=O)c(CN3CCOCC3)c(C)c2cc1C | -12 | 48* | ? | ? | -3
COc1cc(OC)c(OC)cc1/C=N/NC(=O)c1cccc(S(=O)(=O)N2CCOCC2)c1 | 13 | 4 | i | -6 | -2
COc1ccccc1-n1cc([C@@H]2C[C@H]3CN(c4ccccc4)C(=O)[C@]34CCCN24)cn1 | 40* | -93 | ? | ? | -29
O=C(/C=C/c1cccc([N+](=O)[O-])c1)c1cccs1 | 8 | 9 | i | -3 | -9
CCCS(=O)(=O)NC(=O)C1(C)CCCN(C(=O)c2nc3ccccc3s2)C1 (stereo unspecified) | 11 | -3 | . | . | 0
O=C(Nc1cccc(Cl)c1Cl)C1CCN(C(=O)c2cccs2)CC1 | 15 | -16 | i | -14 | 1
COc1ccc(C2Nc3cccc4cccc(c34)N2)cc1 | 19 | -5 | i | 43 | 2
CCOC(=O)c1c(C)[nH]c(C)c1S(=O)(=O)NC(CC)CN1CCOCC1 (stereo unspecified) | -4 | 1 | + | 94* | 0
c1cc2c3c(cccc3c1)NC1(CCCC1)N2 | 6 | 43* | . | . | 4
Cc1cc(C(=O)CSc2nnc(-c3cccs3)n2Cc2ccccc2)c(C)n1C | 36* | -115 | i | -3 | -5
O=C(NC1CCCCC1)C1c2ccccc2OCC(=O)N1CC(F)(F)F (stereo unspecified) | 12 | . | . | . | 3
Cc1ccc(NC(=O)CSC(N)=O)cc1Cl | -16 | 41* | i | -2 | 0
COc1ccc(CNC(=O)C(C)NCc2ccc(S(N)(=O)=O)cc2)cc1 (stereo unspecified) | 6 | -13 | i | -7 | -1
C[C@H](CO)N1C[C@H](C)[C@H](CN(C)C(=O)Nc2ccccc2F)OCc2cnnn2CCCC1=O | -7 | 5 | . | . | 3
CC(=O)Nc1ccc(S(=O)(=O)Nc2nnc(CC(C)(C)C)s2)cc1 | 0 | 43* | i | -1 | -1
O=C(COC(=O)c1ccccc1)NCc1ccco1 | -30 | -6 | + | 76* | 3
CCOC(=O)c1c(CSc2ccccc2)n(C)c2cc(Br)c(O)c(CN(C)C)c12 | -1 | 8 | i | -8 | 2
CCc1ccc(-c2nc(CSCC(=O)N3CCN(c4ccccn4)CC3)c(C)o2)cc1 | 5 | 39* | i | -10 | 2
COc1ccc2c(C)c(C(=O)N3CCN(Cc4ccccc4)CC3)oc2c1 | -7 | 5 | i | -4 | -2
O=C(COc1ccc(Br)cc1)Nc1ccccc1C(=O)N1CCOCC1 | -1 | 1 | i | 0 | -3
